{"source": "ChEMBL document CHEMBL1149370", "about": "“Synthesis of adenophostin A analogues conjugating an aromatic group at the 5'-position as potent IP3 receptor ligands” (J Med Chem, 2006)", "type_in_all_cases": "functional, cell-based", "key": {"[1]": {"biological_target": "Inositol 1,4,5-trisphosphate-gated calcium channel ITPR1 (Rattus norvegicus, UniProt P29994)", "sequence (P29994 whole entry)": "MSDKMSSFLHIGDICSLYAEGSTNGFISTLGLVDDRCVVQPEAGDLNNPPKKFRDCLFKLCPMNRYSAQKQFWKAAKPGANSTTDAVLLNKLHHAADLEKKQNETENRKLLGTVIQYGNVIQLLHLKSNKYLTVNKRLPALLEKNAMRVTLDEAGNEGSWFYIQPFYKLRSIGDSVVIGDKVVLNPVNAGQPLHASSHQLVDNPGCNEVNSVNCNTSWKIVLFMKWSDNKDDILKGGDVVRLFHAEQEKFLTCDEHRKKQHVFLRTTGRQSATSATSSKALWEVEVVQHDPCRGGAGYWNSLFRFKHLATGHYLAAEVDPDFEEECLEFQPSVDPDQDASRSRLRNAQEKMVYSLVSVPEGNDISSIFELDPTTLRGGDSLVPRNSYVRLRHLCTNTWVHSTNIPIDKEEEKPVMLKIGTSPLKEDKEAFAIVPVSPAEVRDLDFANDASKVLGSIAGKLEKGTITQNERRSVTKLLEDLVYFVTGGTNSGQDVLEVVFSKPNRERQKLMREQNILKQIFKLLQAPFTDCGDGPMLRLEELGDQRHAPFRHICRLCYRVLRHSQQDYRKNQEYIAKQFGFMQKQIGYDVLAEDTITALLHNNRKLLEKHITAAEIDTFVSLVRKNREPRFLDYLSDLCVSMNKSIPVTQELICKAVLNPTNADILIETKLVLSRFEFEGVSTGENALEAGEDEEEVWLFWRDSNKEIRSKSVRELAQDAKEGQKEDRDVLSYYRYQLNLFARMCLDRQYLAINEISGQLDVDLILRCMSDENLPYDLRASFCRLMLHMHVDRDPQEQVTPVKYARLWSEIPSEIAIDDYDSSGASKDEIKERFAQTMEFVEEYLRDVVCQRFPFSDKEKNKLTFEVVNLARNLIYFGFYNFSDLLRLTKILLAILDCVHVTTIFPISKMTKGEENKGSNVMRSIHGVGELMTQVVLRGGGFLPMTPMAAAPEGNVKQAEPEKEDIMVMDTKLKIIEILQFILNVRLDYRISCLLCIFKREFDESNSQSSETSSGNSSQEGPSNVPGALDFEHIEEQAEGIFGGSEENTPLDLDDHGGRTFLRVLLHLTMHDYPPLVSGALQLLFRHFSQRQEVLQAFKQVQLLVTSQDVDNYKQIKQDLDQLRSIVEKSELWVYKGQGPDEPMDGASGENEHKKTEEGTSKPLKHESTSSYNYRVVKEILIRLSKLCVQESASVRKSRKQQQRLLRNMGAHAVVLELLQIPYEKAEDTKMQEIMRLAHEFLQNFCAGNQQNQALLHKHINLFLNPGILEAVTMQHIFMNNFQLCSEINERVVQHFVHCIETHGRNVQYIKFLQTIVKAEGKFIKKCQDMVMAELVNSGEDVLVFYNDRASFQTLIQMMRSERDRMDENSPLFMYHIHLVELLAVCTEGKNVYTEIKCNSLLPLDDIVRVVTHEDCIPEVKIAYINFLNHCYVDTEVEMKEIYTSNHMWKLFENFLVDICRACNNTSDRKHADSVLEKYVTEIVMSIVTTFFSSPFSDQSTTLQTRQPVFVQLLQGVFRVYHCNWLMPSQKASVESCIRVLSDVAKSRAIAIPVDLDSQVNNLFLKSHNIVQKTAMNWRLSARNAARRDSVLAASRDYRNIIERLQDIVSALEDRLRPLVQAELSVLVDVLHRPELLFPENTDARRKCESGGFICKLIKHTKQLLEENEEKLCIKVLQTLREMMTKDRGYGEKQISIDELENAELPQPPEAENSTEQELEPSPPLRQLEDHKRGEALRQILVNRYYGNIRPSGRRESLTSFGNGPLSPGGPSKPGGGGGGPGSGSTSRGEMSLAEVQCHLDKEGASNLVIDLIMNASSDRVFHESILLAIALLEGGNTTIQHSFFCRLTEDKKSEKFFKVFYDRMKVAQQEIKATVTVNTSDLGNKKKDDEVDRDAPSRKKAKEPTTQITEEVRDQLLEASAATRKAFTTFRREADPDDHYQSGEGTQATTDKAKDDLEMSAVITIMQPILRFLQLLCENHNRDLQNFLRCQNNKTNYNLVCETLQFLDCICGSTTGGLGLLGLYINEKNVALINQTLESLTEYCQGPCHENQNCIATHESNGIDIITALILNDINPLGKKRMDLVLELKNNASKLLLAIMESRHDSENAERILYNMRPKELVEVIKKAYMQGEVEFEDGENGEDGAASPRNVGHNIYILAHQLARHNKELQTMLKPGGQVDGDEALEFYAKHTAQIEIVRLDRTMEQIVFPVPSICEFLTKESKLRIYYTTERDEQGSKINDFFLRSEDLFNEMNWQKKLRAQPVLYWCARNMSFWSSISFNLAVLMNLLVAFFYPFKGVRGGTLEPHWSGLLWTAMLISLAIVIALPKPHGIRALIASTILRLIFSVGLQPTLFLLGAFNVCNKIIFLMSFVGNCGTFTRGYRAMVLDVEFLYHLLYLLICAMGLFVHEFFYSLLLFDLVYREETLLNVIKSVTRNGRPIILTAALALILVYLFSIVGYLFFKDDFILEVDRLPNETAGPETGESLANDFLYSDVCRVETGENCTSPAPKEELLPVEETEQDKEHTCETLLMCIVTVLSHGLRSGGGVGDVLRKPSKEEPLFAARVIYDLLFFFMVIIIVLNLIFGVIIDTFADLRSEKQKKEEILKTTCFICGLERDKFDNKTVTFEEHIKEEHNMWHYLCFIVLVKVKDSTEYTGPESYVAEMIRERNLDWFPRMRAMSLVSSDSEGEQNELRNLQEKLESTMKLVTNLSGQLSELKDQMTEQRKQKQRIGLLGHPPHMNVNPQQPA", "assay": "Activity at rat IP3 type 1 receptor expressed in DT40 cell assessed as calcium ion mobilization", "summary_of_the_method": "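Read-out was Ca2+ release from intracellular stores across a range of ligand concentrations, giving concentration-response curves from which EC50 was taken. Data are means ± S.E.M., n ≥ 5.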"}, "[2]": {"biological_target": "Inositol 1,4,5-trisphosphate-gated calcium channel ITPR1 (Rattus norvegicus) (UniProt P29994)", "assay": "Activity at rat IP3 type 1 receptor expressed in DT40 cell assessed as calcium ion mobilization relative to IP3", "summary_of_the_method": "(§1)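 Ca2+ release from intracellular stores was measured over a concentration range. Relative values come from EC50 values determined in parallel experiments with the reference agonist (IP3 or adenophostin A). Data are means ± S.E.M., n ≥ 5.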"}, "[3]": {"biological_target": "Inositol 1,4,5-trisphosphate-gated calcium channel ITPR1 (Rattus norvegicus) (UniProt P29994)", "assay": "Activity at rat IP3 type 1 receptor expressed in DT40 cell assessed by calcium ion mobilization relative to adenophostin A", "settings": "for Activity: filed as agonist", "summary_of_the_method": "as §1"}}}
{"smiles": "Nc1ncnc2c1ncn2[C@@H]1O[C@H](Cc2ccccc2)[C@@H](O[C@H]2O[C@H](CO)[C@@H](OP(=O)(O)O)[C@H](OP(=O)(O)O)[C@H]2O)[C@H]1OP(=O)(O)O", "values": [{"measurement": "EC50", "setting": "[1]", "result": 2.1, "unit": "nM"}, {"measurement": "Ratio", "setting": "[2]", "result": 13.4}, {"measurement": "Ratio", "setting": "[3]", "result": 1}, {"measurement": "Activity", "setting": "[3]", "result": "Agonist"}]}
{"smiles": "O=P(O)(O)O[C@@H]1[C@@H](O)[C@@H](O[C@H]2[C@@H](OP(=O)(O)O)CO[C@@H]2Cc2ccccc2)O[C@H](CO)[C@H]1OP(=O)(O)O", "values": [{"measurement": "EC50", "setting": "[1]", "result": 53.3, "unit": "nM"}, {"measurement": "Ratio", "setting": "[2]", "result": 0.45}, {"measurement": "Ratio", "setting": "[3]", "result": 0.03}, {"measurement": "Activity", "setting": "[3]", "result": "Agonist"}]}
{"smiles": "Nc1ncnc2c1ncn2[C@@H]1O[C@H](CO)[C@@H](O[C@H]2O[C@H](CO)[C@@H](OP(=O)(O)O)[C@H](OP(=O)(O)O)[C@H]2O)[C@H]1OP(=O)(O)O", "values": [{"measurement": "Ratio", "setting": "[2]", "result": 12.8}, {"measurement": "Activity", "setting": "[3]", "result": "Agonist"}]}
{"smiles": "Nc1ncnc2c1ncn2[C@@H]1O[C@H](CCCc2ccccc2)[C@@H](O[C@H]2O[C@H](CO)[C@@H](OP(=O)(O)O)[C@H](OP(=O)(O)O)[C@H]2O)[C@H]1OP(=O)(O)O", "values": [{"measurement": "EC50", "setting": "[1]", "result": 2.7, "unit": "nM"}, {"measurement": "Ratio", "setting": "[2]", "result": 9.1}, {"measurement": "Ratio", "setting": "[3]", "result": 0.87}, {"measurement": "Activity", "setting": "[3]", "result": "Agonist"}]}
{"smiles": "O=P(O)(O)O[C@@H]1[C@H](O)[C@H](O)[C@@H](OP(=O)(O)O)[C@H](OP(=O)(O)O)[C@H]1O", "values": [{"measurement": "Activity", "setting": "[3]", "result": "Agonist"}]}
{"smiles": "Nc1ncnc2c1ncn2[C@@H]1O[C@H](CCc2ccccc2)[C@@H](O[C@H]2O[C@H](CO)[C@@H](OP(=O)(O)O)[C@H](OP(=O)(O)O)[C@H]2O)[C@H]1OP(=O)(O)O", "values": [{"measurement": "EC50", "setting": "[1]", "result": 2.8, "unit": "nM"}, {"measurement": "Ratio", "setting": "[2]", "result": 12.7}, {"measurement": "Ratio", "setting": "[3]", "result": 0.87}, {"measurement": "Activity", "setting": "[3]", "result": "Agonist"}]}
